This is an account of results in ChEMBL document CHEMBL2385064, “Selective CB2 agonists with anti-pruritic activity: discovery of potent and orally available bicyclic 2-pyridones” (Bioorg Med Chem, 2013).

The species entered for one data set is Homo sapiens. Description: Selectivity ratio of Ki for human CB1 receptor to Ki for human CB2 receptor.
For the next data set, the target named is Cannabinoid receptor 1 (Homo sapiens, UniProt P21554). As to the kind of experiment: Displacement of [3H]-CP-55,940 from human CB1 receptor expressed in CHO cell membranes. The method in brief: (§1)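 Competition binding against [3H]-CP-55,940 on membranes from CHO cells stably expressing recombinant human CB1 or CB2. Between-day coefficient of variation is 0.24 for CB1 and 0.53 for CB2.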

The target in data set [1] is T1, Cannabinoid receptor 2 (Homo sapiens, UniProt P34972). Description: Displacement of [3H]-CP-55,940 from human CB2 receptor expressed in CHO cell membranes. The method in brief:
as §1

Data set [2] has as its target T1, Cannabinoid receptor 2. As to the kind of experiment: Agonist activity at human CB2 receptor expressed in CHO cells assessed as inhibition of forskolin-induced cAMP production. In kind it is functional, cell-based. The method in brief: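 Functional readout is inhibition of forskolin-evoked cAMP accumulation in CHO cells expressing human CB2. IC50 determined from more than four duplicate assay points. Between-day coefficient of variation is 0.63.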

Data set [3] concerns the target T1, Cannabinoid receptor 2. Description: Agonist activity at human CB2 receptor expressed in CHO cells assessed as inhibition of forskolin-induced cAMP production at 2 uM relative to control. Format: functional, cell-based. The method in brief: (§2)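 Forskolin-induced cAMP production measured in human CB2-expressing CHO cells. Emax is the maximum inhibition rate of cAMP production at the indicated concentration.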

In data set [4] the target is Cannabinoid receptor 2 (Mus musculus) (UniProt P47936). As to the kind of experiment: Displacement of [3H]-CP-55,940 from mouse spleen CB2 receptor expressed in CHO cell membranes.
Data set [5] in a line: Half life in mouse at 1 mg/kg, iv. The arrangement: dose 1 mg/kg, route intravenous. In kind it is ADME, organism-based. The conditions noted are these: in vivo.
The nature of data set [6]: Total plasma clearance in mouse at 1 mg/kg, iv. Format: ADME, organism-based. Set-up: dose 1 mg/kg, route intravenous.
Data set [7] can be described thus: Volume of distribution at steady state in mouse at 1 mg/kg, iv. In kind it is ADME, organism-based. Set-up: dose 1 mg/kg, route intravenous. The conditions noted are these: in vivo, read-out: Vdss.
Data set [8] addresses T1, Cannabinoid receptor 2. Description: Agonist activity at human CB2 receptor expressed in CHO cells assessed as inhibition of forskolin-induced cAMP production at 0.02 uM relative to control. In kind it is functional, cell-based. The method, boiled down: as §2
For data set [9], the system named is Mus musculus. As to the kind of experiment: Toxicity in po dosed ICR mouse assessed as decrease in locomotor activity at 100 mg/kg, po. In kind it is organism-based. The arrangement: dose 100 mg/kg, route oral. The conditions noted are these: in vivo.
The subject of data set [10] is Mus musculus. As to the kind of experiment: Oral bioavailability in mouse at 30 mg/kg. Format: ADME, organism-based. The following applies: in vivo.
In data set [11] the test system is Mus musculus. Description: Antipruritic activity in ICR mouse assessed as inhibition of compound 48/80-induced scratching-behavior at 100 mg/kg, po administered once before challenge relative to control. Format: functional. The method in brief:
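Female ICR mice had their backs clipped. Compound was given orally once (n = 6) in sesame oil or 0.5% methylcellulose. Scratching bouts at the site by hind paws were counted for 30 min. Result compared with the vehicle group by Dunnett's t-test (p<0.05).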

A short description of data set [12]: Cmax in mouse at 30 mg/kg, po. Format: ADME, organism-based. The arrangement: dose 30 mg/kg, route oral. The following applies: in vivo.
Data set [13] relates to Mus musculus. As to the kind of experiment: AUC in mouse at 30 mg/kg, po. Format: ADME, organism-based, Plasma. The arrangement: dose 30 mg/kg, route oral. The following applies: in vivo.
Data set [14] in a line: Half life in mouse at 2 mg/kg, iv. In kind it is ADME, organism-based. Set-up: dose 2 mg/kg, route intravenous. The conditions noted are these: in vivo.
Data set [15] can be described thus: Volume of distribution at steady state in mouse at 2 mg/kg, iv. In kind it is ADME, organism-based. Set-up: dose 2 mg/kg, route intravenous. The conditions noted are these: in vivo, read-out: Vdss.
In data set [16] the target is T1, Cannabinoid receptor 2. Description: Agonist activity at human CB2 receptor expressed in CHO cells assessed as inhibition of forskolin-induced cAMP production at 0.2 uM relative to control. Format: functional, cell-based. The method in brief:
as §2

The structures appear in SMILES notation. Calls of active or inactive are those of the source. The calls are words filed in the database; no cut-off is given here.

Sequence of Cannabinoid receptor 1 (P21554 whole entry): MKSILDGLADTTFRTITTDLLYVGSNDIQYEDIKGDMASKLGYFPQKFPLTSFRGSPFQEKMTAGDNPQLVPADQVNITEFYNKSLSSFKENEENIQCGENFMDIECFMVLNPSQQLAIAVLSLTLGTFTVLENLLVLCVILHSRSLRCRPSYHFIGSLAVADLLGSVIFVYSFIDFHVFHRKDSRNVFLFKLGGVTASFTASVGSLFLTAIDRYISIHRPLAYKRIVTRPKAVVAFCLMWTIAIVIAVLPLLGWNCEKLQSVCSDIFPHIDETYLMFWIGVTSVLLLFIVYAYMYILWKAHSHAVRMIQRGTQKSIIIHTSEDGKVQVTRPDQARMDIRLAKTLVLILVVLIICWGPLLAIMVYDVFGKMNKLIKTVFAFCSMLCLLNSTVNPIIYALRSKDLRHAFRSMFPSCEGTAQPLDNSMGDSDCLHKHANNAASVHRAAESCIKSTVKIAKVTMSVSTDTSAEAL
T1 sequence (P34972 whole entry): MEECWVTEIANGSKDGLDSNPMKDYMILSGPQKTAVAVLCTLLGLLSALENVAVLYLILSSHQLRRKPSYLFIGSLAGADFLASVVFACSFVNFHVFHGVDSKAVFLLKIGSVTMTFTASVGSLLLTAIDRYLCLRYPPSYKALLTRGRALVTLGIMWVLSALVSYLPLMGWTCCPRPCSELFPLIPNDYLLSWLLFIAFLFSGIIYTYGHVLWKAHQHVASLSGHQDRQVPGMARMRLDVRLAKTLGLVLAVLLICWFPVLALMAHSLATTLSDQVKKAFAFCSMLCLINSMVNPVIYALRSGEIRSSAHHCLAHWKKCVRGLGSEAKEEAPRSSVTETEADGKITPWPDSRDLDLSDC
Sequence of Cannabinoid receptor 2 (Mus musculus) (P47936 whole entry): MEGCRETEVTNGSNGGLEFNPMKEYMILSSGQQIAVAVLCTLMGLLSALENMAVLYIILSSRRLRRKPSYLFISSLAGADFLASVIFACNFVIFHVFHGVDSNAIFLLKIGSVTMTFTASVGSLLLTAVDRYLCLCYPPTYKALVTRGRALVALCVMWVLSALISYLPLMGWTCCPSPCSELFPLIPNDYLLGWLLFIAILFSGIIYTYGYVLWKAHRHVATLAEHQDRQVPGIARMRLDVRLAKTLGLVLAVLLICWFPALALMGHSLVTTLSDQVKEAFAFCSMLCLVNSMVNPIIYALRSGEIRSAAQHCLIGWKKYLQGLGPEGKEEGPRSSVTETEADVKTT

For the molecule `CCCCn1c2c(cc(C(N)=O)c1=O)CCCCCC2`, in the data set listed under Homo sapiens, the Ratio Ki was more than 125. The Ki was more than 5000 nM at Cannabinoid receptor 1 and 40 nM on Cannabinoid receptor 2 [1].

Turning to `CCCCn1c2c(cc(C(=O)NC(C)(C)c3ccccc3)c1=O)CCCCCC2`, the IC50 on Cannabinoid receptor 2 [2] is 0.2 nM.

`CCCCn1c2c(cc(C(=O)NC(C)C)c1=O)CCCCCC2`: in the data set listed under Homo sapiens, the Ratio Ki came out at 148. For the same molecule, the Emax on Cannabinoid receptor 2 [3] stood at 92%. Further, at Cannabinoid receptor 2 [2], the IC50 was 2.5 nM. Moreover, the results for the Ki at Cannabinoid receptor 1 and at Cannabinoid receptor 2 [1] were 591 nM and 4 nM, respectively.

`CCCCn1c(C)c(C)cc(NS(=O)(=O)c2ccccc2)c1=O` gave a Ki at Cannabinoid receptor 2 [1] of more than 5000 nM.

Consider `CCCCn1c2c(cc(C(=O)NCc3ccccc3)c1=O)CCC2`, for which, in the data set listed under Homo sapiens, the Ratio Ki turned out to be 8.9. Moreover, the Emax on Cannabinoid receptor 2 [3] turned out to be 83%. Also, the results for the Ki on Cannabinoid receptor 1 and on Cannabinoid receptor 2 [1] were 143 nM and 16 nM, respectively.

As to `CCCCn1c2c(cc(C(=O)NC3CCCCC3)c1=O)CCCCCC2`, in data set [4], the outcome was Active. Further, the half-life in [5] was 18 min. Further, in data set [6], the clearance amounted to 35 mL/min/kg. In data set [7], the Vd was 0.89 L/kg. Also, in the data set filed under Homo sapiens, the Ratio Ki was found to be 95. For the same molecule, the Emax on Cannabinoid receptor 2 [8] is 98%. The IC50 at Cannabinoid receptor 2 [2] is less than 0.2 nM.

Consider `CCCCn1c(C)c(C)cc(C(=O)NCc2ccccc2)c1=O`, for which the Ki on Cannabinoid receptor 1 is 606 nM; on Cannabinoid receptor 2 [1], 66 nM.

On Cannabinoid receptor 2 [1], `O=C(NCc1ccccc1)c1cc2c(n(CCCN3CCOCC3)c1=O)CCCCCC2` had a Ki of 209 nM.

Consider `CCCCn1c2c(cc(C(=O)NCc3ccccc3)c1=O)CCCCCC2`, for which the outcome in [4] was Active. For the same molecule, the Activity result in the data set with Mus musculus [9] is listed as “Non-toxic”. This molecule yielded a F in the data set on Mus musculus [10] of 25%. Moreover, the inhibition in vivo at 100 mg/kg with Mus musculus [11] was found to be 81%. Besides, the concentration in [12] peaked (Cmax) at 168 ng/mL. For the same molecule, the AUC in the data set on Mus musculus [13] worked out at 390 ng·h/mL. Moreover, the half-life in [14] was 16.8 min. Further, the Vd in data set [15] was 2.29 L/kg. In addition, the Ratio Ki in the data set filed under Homo sapiens is 593. The Emax on Cannabinoid receptor 2 [16] turned out to be 100%.

For the molecule `CC(C)CCn1c2c(cc(C(=O)NCc3ccccc3)c1=O)CCCCCC2`, in the data set listed under Homo sapiens, the Ratio Ki was 10. The Ki on Cannabinoid receptor 1 came to 9 nM; at Cannabinoid receptor 2 [1], 0.9 nM.

Turning to `CCCCn1c2c(cc(C(=O)NCc3ccccc3)c1=O)CCCC2`, in the data set filed under Homo sapiens, the Ratio Ki was 44. The Emax on Cannabinoid receptor 2 [3] stood at 76%. At Cannabinoid receptor 2 [2], the IC50 amounted to 17 nM. In addition, the Ki at Cannabinoid receptor 1 was 746 nM; on Cannabinoid receptor 2 [1] it was 17 nM.

Regarding `CCCCn1c2c(cc(C(=O)NCc3ccccc3)c1=O)COCC2`, on Cannabinoid receptor 2 [1], the Ki was 204 nM.

In the case of `CCCCn1c2c(cc(C(=O)NCCc3ccccc3)c1=O)CCCCCC2`, the Ratio Ki in the data set filed under Homo sapiens turned out to be 568. The maximal response (Emax) on Cannabinoid receptor 2 [16] was determined as 98%.

On to `CCCCn1c2c(cc(C(=O)NC3CCN(C)CC3)c1=O)CCCCCC2`, for which, at Cannabinoid receptor 2 [1], the inhibitory constant (Ki) is 147 nM.

On to `CCCCn1c(CC)c(C)cc(C(=O)NCc2ccccc2)c1=O`, for which the Ratio Ki in the data set filed under Homo sapiens came out at 16. The figures for the inhibition constant (Ki) on Cannabinoid receptor 1 and on Cannabinoid receptor 2 [1] were 322 nM and 20 nM, respectively.

On to `CCCCn1c(C)c(C)cc(NC(=O)Nc2ccccc2)c1=O`, for which the Ki on Cannabinoid receptor 2 [1] was more than 5000 nM.
